As a reminder, the AUC(0-t) is exposure summed from dosing to a finite time, without extrapolation to infinity. A low value points to low exposure. By Cmax is commonly meant the peak of the concentration-time curve. As usually defined, the AUC is the area under the concentration-time curve, a measure of exposure. What is called IC50 is the midpoint of a concentration-inhibition curve.

Bounds are passed on as bounds.

The values that follow come from ChEMBL document CHEMBL3526126, “Amide hydrolysis of a novel chemical series of microsomal prostaglandin E synthase-1 inhibitors induces kidney toxicity in the rat” (Drug Metab Dispos, 2013).

Data set [1] can be described thus: AUC (0 to 24 hrs) in Wistar Hannover rat at 200 umol/kg, po qd measured on day 1. The conditions noted are these: plasma.
The nature of data set [2]: Cmax in Wistar Hannover rat at 200 umol/kg, po qd measured on day 1. The conditions noted are these: in vivo.
The nature of data set [3]: Drug metabolism in Sprague-Dawley rat hepatocytes assessed as amide hydrolysis at 1 to 10 uM by LC-MS analysis. The format is ADME, cell-based, Hepatocyte. Summed up: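 Hepatocytes at 1 × 10^6 cells/ml in William's medium incubated at 37°C with gentle shaking under 5% CO2. Substrate was at […]. Metabolites were analysed by LC-MS.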
For data set [4], the system named is Rattus norvegicus. Nature of the data set: Toxicity in Wistar Hannover rat kidney assessed as crystals in urine at 76 to 230 umol/kg, po qd administered for 7 days measured on day 7 by hematoxylin/eosin staining-based light microscopic analysis. Format: organism-based. The conditions noted are these: in vivo, 168 h.
The nature of data set [5]: AUC (0 to 24 hrs) in Wistar Hannover rat at 70 umol/kg, po qd measured on day 1. The conditions noted are these: plasma.
Data set [6] can be described thus: Cmax in Wistar Hannover rat at 70 umol/kg, po qd measured on day 1. The conditions noted are these: in vivo.
Data set [7] has as its system Rattus norvegicus. Nature of the data set: Toxicity in Wistar Hannover rat kidney assessed as pathophysiological changes at 70 to 500 umol/kg, po qd administered for 7 days measured on day 7. The conditions noted are these: in vivo, 168 h.
Data set [8] is described as follows: AUC (0 to 24 hrs) in Sprague-Dawley rat at 70 umol/kg, po qd administered for 7 days measured on day 7. Further details: time < 24 hr, dose 70 umol/kg, route oral. The conditions noted are these: plasma. Format: ADME, organism-based. The gist of the method: (§1)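 Toxicity study 2: 2 female satellite rats per dose group. Dosing was once daily by oral gavage (10 ml/kg) for 7 days. Tail-vein EDTA blood was taken at 2, 4, 6, 7 and 24 h on day 1 and on day 7, then chilled and centrifuged to plasma. Parent and M1 were quantified by LC-MS/MS, with M1 measured in negative electrospray mode.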

Data set [9] in a line: AUC (0 to 24 hrs) in Sprague-Dawley rat at 200 umol/kg, po qd administered for 7 days measured on day 7. The format is ADME, organism-based. Further details: dose 200 umol/kg, time < 24 hr, route oral. The conditions noted are these: plasma. Summed up:
as §1

A short description of data set [10]: Cmax in Sprague-Dawley rat at 70 umol/kg, po qd administered for 7 days measured on day 7. The format is ADME, organism-based. Further details: dose 70 umol/kg, route oral. The conditions noted are these: in vivo. Summed up:
as §1

Data set [11] deals with Rattus norvegicus. The data set can be described thus: Toxicity in Wistar Hannover rat kidney assessed as increase in plasma urea level at >= 500 to 1000 umol/kg, po qd administered for 7 days measured on day 7. Format: organism-based. The conditions noted are these: in vivo, 168 h. The gist of the method:
(§2)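 Wistar Hannover rats, about 8 weeks old, were acclimatized about 2 weeks and randomized by body weight. Dosing was by oral gavage (10 ml/kg) once daily for 7 days, with vehicle controls. At the end of dosing, plasma (lithium heparin) was taken from the orbital plexus under isoflurane/oxygen anaesthesia, and urea and creatinine were measured.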

A short description of data set [12]: Cmax in Sprague-Dawley rat at 200 umol/kg, po qd administered for 7 days measured on day 7. The format is ADME, organism-based. Details: dose 200 umol/kg, route oral. The conditions noted are these: in vivo. The gist of the method: as §1
Data set [13] deals with Rattus norvegicus. The data set can be described thus: Toxicity in Wistar Hannover rat kidney assessed as increase in plasma creatinine level at >= 500 to 1000 umol/kg, po qd administered for 7 days measured on day 7. Format: organism-based. The conditions noted are these: in vivo, 168 h. Summed up:
as §2

Data set [14] is described as follows: Cmax in Wistar Hannover rat at 500 umol/kg, po qd measured on day 1. The conditions noted are these: in vivo.
The target of another data set is T1, Prostaglandin E synthase (Homo sapiens, UniProt O14684).
T1 sequence (O14684 whole entry): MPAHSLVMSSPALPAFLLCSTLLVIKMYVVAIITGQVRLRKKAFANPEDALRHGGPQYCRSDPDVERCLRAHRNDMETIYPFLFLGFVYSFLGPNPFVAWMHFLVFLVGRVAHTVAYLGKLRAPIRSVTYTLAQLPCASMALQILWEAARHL
The data set can be described thus: Inhibition of human mPGES-1 by whole blood assay.

Data set [15] can be described thus: AUC (0 to 24 hrs) in Wistar Hannover rat at 170 umol/kg, po qd measured on day 1. The conditions noted are these: plasma.
The nature of data set [16]: AUC (0 to 24 hrs) in Sprague-Dawley rat at 500 umol/kg, po qd administered for 7 days measured on day 7. The format is ADME, organism-based. Further details: dose 500 umol/kg, time < 24 hr, route oral. The conditions noted are these: plasma. Summed up: as §1
Data set [17] can be described thus: Cmax in Wistar Hannover rat at 170 umol/kg, po qd measured on day 1. The conditions noted are these: in vivo.
Data set [18] is described as follows: Cmax in Sprague-Dawley rat at 170 umol/kg, po qd administered for 7 days measured on day 7. Format: ADME, organism-based. Further details: dose 170 umol/kg, route oral. The conditions noted are these: in vivo. Summed up:
as §1

Data set [19] is described as follows: AUC (0 to 24 hrs) in Sprague-Dawley rat at 170 umol/kg, po qd administered for 7 days measured on day 7. The conditions noted are these: plasma. Format: ADME, organism-based. Details: time < 24 hr, dose 170 umol/kg, route oral. Summed up: as §1
The test system of data set [20] is Rattus norvegicus. Nature of the data set: Toxicity in Wistar Hannover rat kidney assessed as crystals in urine at 500 umol/kg, po qd administered for 7 days measured on day 7. The format is organism-based. The conditions noted are these: in vivo, 168 h.
A short description of data set [21]: AUC (0 to 24 hrs) in Wistar Hannover rat at 500 umol/kg, po qd measured on day 1. The conditions noted are these: plasma.
Data set [22] in a line: Cmax in Sprague-Dawley rat at 500 umol/kg, po qd administered for 7 days measured on day 7. The format is ADME, organism-based. Further details: dose 500 umol/kg, route oral. The conditions noted are these: in vivo. Summed up: as §1
Data set [23] has as its system Hepatocyte. The data set can be described thus: Drug level in Sprague-Dawley rat hepatocytes treated with AZ'7847 at 1 to 10 uM by radio monitoring method. Format: ADME, cell-based. The gist of the method: (§3)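 Metabolic profiling in rat hepatocytes at 1 × 10^6 cells/ml in William's medium, shaken gently at 37°C under 5% CO2. Substrate was tested at two concentrations (1 and 10). For radio detection, a 14C-labelled substrate was separated on an Atlantis T3 column (1 ml/min) with a 1:20 split to the MS and a flow scintillation monitor.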

For data set [24], the system named is Hepatocyte. The data set can be described thus: Drug level in Sprague-Dawley rat hepatocytes treated with AZ'7847 at 1 to 10 uM by LC-MS analysis. The format is ADME, cell-based. The gist of the method:
as §3

The subject of data set [25] is Rattus norvegicus. The data set can be described thus: Drug level in Wistar Hannover rat treated with [14C]-AZ'7847 at 500 umol/kg, po qd administered for 7 days measured on day 7 by radio monitoring method. Format: ADME, organism-based. The conditions noted are these: in vivo, 168 h.

For the compound `COc1cc(C(=O)NS(=O)(=O)c2ccccc2S(N)(=O)=O)ccc1C#CC1CC1`, the figures for the AUC(0-t) at 24 h in data set [1] and in [5] were 970 µM·h and 610 µM·h, respectively. Besides, the Cmax in data set [2] was 90 µM; in data set [6] it was 50 µM; in data set [10], 50 µM; in data set [12], 110 µM. In [3], the Drug metabolism result is listed as “metabolite_not_detected”. Further, the Activity result in the data set with Rattus norvegicus [4], with Rattus norvegicus [7], in the data set on Rattus norvegicus [11] and in the data set on Rattus norvegicus [13] was “Non-toxic” in each case. Also, the figures for the AUC at 24 h in data set [8] and in data set [9] were 550 µM·h and 1070 µM·h, respectively.

Take `CC(C)C#Cc1ccc(C(=O)NS(=O)(=O)c2ccccc2S(N)(=O)=O)cc1OCCC(F)(F)F`: the Cmax was 300 µM in data set [14], 170 µM in data set [17], 190 µM in data set [18] and 320 µM in data set [22]. Further, the Drug metabolism entry in [3] is reported as “metabolite_not_detected”. On Prostaglandin E synthase, this compound gave a concentration for half-maximal inhibition (IC50) greater than 2000 nM. For the same compound, the AUC(0-t) at 24 h stood at 1260 µM·h in data set [15] and 3410 µM·h in [21]. Also, the exposure (AUC) at 24 h in data set [16] was 3010 µM·h; in data set [19], 1600 µM·h. Moreover, the Activity entry in the data set on Rattus norvegicus [7] was “Non-toxic”; with Rattus norvegicus [20] it was “Toxic”; in the data set with Rattus norvegicus [11], “Non-toxic”; in the data set with Rattus norvegicus [13] it was “Non-toxic”.

With `O=[14C](O)c1ccc(C#Cc2ccccc2)cc1`, the Drug metabolism result with Hepatocyte [23], with Hepatocyte [24] and in the data set on Rattus norvegicus [25] was “metabolite_detected” each time.
